We go through 1 compound from ChEMBL document CHEMBL1765003, “Discovery of (1S,2R,3R)-2,3-dimethyl-2-phenyl-1-sulfamidocyclopropanecarboxylates: novel and highly selective aggrecanase inhibitors” (J Med Chem, 2011).

Bounds are passed on as bounds.

One data set addresses T1, Cytochrome P450 2A6 (Homo sapiens, UniProt P11509).
T1 sequence (P11509 whole entry): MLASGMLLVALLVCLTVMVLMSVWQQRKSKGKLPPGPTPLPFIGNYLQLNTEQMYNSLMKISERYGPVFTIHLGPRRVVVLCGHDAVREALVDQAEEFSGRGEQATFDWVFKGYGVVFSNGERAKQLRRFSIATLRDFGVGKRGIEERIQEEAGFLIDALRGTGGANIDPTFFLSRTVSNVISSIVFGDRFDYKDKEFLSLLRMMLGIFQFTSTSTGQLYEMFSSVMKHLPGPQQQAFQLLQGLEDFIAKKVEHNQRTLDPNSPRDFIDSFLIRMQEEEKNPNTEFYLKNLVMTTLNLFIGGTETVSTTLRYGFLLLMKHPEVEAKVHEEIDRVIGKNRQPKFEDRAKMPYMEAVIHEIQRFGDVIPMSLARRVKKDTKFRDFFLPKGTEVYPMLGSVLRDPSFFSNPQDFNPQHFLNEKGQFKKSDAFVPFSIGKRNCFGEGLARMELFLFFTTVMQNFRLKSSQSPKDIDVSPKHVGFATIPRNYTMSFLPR
Kind of data set: Inhibition of CYP2A6 at up to 50 uM. The data set is classed as ADME.

The target of data set [1] is Matrix metalloproteinase-9 (Homo sapiens, UniProt P14780). Kind of data set: Inhibition of human recombinant MMP9 after 60 mins by fluorescence plate reader. In short, it runs like this:
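rh-MMP-9 at 4 ng/mL with 10 μM MOCAc-Pro-Leu-Gly-Leu-A2pr(Dnp)-Ala-Arg-NH₂, in 100 mM Tris-HCl pH 7.5, 150 mM NaCl, 10 mM CaCl₂, 0.05% Brij-35. Enzyme and inhibitor preincubated for 15 min at 25 °C before substrate. Fluorescence (ex 325/em 405 nm) read at 60 min. IC50 from three linear-range points; ≥2 runs averaged.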

Data set [2] concerns the target T2, A disintegrin and metalloproteinase with thrombospondin motifs 5 (Homo sapiens, UniProt Q9UNA0).
T2 sequence (Q9UNA0 whole entry): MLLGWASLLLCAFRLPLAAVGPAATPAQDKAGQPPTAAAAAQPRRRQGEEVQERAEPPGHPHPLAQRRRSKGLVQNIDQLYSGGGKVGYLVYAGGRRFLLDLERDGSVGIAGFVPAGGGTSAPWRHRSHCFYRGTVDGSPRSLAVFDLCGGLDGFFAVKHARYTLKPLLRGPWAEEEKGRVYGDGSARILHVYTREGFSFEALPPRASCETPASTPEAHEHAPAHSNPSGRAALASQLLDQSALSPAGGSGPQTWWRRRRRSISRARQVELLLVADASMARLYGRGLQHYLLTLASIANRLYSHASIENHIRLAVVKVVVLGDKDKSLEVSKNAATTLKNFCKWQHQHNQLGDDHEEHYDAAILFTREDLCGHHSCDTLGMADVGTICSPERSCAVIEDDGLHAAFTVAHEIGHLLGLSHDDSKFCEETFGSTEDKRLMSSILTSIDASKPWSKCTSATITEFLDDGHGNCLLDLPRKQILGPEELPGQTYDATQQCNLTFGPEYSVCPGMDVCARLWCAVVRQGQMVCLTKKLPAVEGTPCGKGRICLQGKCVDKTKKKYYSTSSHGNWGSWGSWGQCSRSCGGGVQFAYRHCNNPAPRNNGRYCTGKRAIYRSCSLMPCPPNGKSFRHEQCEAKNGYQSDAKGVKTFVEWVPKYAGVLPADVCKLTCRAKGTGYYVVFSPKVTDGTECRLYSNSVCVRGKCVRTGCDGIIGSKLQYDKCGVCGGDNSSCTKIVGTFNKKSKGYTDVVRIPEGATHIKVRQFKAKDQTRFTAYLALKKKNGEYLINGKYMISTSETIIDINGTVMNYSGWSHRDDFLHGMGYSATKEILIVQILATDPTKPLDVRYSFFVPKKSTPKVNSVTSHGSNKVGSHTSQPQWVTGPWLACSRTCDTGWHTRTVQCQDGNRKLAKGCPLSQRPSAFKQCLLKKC
Kind of data set: Inhibition of human recombinant aggrecanase 2 after 150 mins by fluorescence plate reader.

A further data set has as its target Cytochrome P450 2C9 (Homo sapiens, UniProt P11712). Put plainly: Inhibition of CYP2C9 at up to 50 uM. In kind it is ADME.
The target in data set [3] is Matrix metalloproteinase-14 (Homo sapiens, UniProt P50281). Put plainly: Inhibition of human recombinant MMP14 after 60 mins by fluorescence plate reader. Summed up: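 Recombinant human enzyme at 20 ng/mL with 10 μM MOCAc-Lys-Pro-Leu-Gly-Leu-A2pr(Dnp)-Ala-Arg-NH₂, in 100 mM Tris-HCl pH 7.5, 150 mM NaCl, 10 mM CaCl₂, 0.05% Brij-35. Enzyme pretreated with inhibitor for 15 min at 25 °C, then substrate added. Fluorescence (ex 325, em 405 nm) read at 60 min. IC50 taken from three points in the linear range; mean of ≥2 determinations.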

The target in another data set is Cytochrome P450 2C19 (Homo sapiens, UniProt P33261). Put plainly: Inhibition of CYP2C19 at up to 50 uM. The data set is classed as ADME.
Sequence of Cytochrome P450 2C19 (P33261 whole entry): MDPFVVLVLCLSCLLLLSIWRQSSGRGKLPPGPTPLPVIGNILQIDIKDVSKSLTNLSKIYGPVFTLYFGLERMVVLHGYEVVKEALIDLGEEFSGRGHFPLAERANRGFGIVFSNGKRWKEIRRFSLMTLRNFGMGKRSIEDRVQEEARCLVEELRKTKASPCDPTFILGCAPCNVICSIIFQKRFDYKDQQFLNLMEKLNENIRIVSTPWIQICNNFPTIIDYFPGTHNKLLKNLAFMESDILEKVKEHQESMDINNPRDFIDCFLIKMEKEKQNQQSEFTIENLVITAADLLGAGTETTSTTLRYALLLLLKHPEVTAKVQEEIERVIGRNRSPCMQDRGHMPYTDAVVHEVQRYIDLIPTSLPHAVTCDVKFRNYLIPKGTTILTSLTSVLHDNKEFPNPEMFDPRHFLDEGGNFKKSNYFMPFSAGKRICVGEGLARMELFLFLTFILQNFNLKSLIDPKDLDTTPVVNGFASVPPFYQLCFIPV
The nature of data set [4]: AUC in Sprague-Dawley rat at 10 mg/kg, po. The conditions noted are these: plasma. More on the design: dose 10 mg/kg, route oral. In kind it is ADME, organism-based.
Data set [5] has as its target T3, A disintegrin and metalloproteinase with thrombospondin motifs 4 (Homo sapiens, UniProt O75173).
T3 sequence (O75173 whole entry): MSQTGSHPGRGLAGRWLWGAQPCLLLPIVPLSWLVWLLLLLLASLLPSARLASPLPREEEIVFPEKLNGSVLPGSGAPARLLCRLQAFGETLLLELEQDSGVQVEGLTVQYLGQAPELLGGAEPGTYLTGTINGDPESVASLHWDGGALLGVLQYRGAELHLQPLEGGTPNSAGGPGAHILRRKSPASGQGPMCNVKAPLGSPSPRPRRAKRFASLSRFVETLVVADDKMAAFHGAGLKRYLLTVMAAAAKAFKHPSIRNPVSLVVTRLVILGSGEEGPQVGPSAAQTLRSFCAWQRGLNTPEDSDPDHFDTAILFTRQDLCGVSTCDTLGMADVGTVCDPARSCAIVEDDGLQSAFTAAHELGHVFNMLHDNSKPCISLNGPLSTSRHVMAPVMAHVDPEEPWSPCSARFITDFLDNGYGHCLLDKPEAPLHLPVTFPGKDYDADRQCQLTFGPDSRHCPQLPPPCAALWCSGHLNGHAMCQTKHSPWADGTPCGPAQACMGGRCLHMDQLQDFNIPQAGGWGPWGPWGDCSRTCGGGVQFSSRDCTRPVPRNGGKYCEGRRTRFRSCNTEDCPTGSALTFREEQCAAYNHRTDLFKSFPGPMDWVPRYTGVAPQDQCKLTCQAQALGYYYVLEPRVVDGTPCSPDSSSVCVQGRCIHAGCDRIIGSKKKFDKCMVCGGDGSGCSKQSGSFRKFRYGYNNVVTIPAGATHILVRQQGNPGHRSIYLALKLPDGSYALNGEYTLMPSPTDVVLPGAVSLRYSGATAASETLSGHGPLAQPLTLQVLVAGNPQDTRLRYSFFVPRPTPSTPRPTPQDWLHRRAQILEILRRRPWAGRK
Put plainly: Inhibition of human recombinant aggrecanase 1 after 150 mins by fluorescence plate reader.

Sequence of Matrix metalloproteinase-9 (P14780 whole entry): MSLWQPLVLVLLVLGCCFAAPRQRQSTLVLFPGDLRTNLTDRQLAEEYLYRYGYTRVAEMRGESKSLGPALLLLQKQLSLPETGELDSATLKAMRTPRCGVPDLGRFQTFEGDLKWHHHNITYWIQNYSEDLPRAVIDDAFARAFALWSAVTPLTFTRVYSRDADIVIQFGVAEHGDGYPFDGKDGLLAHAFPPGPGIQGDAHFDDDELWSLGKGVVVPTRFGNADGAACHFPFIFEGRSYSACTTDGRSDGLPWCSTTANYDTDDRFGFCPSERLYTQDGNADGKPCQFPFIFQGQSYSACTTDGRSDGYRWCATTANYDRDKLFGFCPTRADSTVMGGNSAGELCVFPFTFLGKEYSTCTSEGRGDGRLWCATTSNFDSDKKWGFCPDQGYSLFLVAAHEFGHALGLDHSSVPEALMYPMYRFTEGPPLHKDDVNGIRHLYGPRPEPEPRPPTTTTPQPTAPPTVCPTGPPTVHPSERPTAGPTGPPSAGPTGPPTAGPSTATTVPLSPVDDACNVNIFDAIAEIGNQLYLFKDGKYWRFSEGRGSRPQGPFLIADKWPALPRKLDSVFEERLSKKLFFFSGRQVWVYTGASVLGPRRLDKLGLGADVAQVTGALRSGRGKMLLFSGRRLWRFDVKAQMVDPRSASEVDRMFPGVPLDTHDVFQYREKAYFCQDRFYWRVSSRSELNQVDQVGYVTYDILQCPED
Sequence of Cytochrome P450 2C9 (P11712 whole entry): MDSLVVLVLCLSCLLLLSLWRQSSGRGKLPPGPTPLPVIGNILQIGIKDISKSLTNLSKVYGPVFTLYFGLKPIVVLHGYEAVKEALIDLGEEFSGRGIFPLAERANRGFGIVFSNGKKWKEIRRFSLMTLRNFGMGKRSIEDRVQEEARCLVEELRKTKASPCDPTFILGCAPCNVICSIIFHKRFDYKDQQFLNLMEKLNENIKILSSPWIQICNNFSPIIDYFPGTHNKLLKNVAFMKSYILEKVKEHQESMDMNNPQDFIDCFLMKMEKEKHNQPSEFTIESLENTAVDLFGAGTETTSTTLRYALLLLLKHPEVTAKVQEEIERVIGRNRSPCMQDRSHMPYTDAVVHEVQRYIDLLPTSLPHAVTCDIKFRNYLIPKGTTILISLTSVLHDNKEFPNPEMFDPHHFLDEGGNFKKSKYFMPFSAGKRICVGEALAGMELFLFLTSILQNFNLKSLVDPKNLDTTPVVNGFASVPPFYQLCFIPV

As for `C[C@@H]1[C@](C)(c2ccccc2)[C@]1(NS(=O)(=O)N1CCc2c(nc3cc(F)ccn23)C1)C(=O)O`, the “inhibition (INH)” value on Cytochrome P450 2A6, on Cytochrome P450 2C9 and against Cytochrome P450 2C19 was “Not Active” in each case. Further, the IC50 was greater than 10 µM in data set [1], 0.0084 µM in data set [2], greater than 10 µM in data set [3] and 0.023 µM in data set [5]. The compound further returned an exposure (AUC) in data set [4] of 421 µM·h.
